Assay results published in ChEMBL document CHEMBL1148134, “Differentiation- and apoptosis-inducing activities by pentacyclic triterpenes on a mouse melanoma cell line” (J Nat Prod, 2002).
Active and inactive are the calls of the source. The calls are words filed in the database; no cut-off is given here.

Key:
[1] = system: B16; experiment: Growth inhibition of mouse B16 2F2 cells after 3 days; type: functional, cell-based; conditions: B16, 72 h
In short: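 B16 2F2 melanoma subclone, 1 × 10^5 cells per 1 mL aliquot, exposed to a range of triterpene concentrations for 3 days. Viable cells counted as in earlier work. IC50 = concentration giving 50% growth inhibition.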

[2] = system: B16; experiment: Induction of melanogenesis in mouse B16 2F2 cells assessed as intracellular melanin content after 3 days; type: functional; conditions: B16, 72 h, read-out: ED50 (the source's name)
In short: (§1)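 Aliquots of 1 × 10^5 B16 2F2 cells in 1 mL incubated 3 days (72 h) across a triterpene concentration range, including 1.0 and 10 µM. Intracellular melanin content measured per previously described method. ED50 derived from dose-response curves of melanogenesis up-regulation.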

[3] = system: B16; experiment: Induction of apoptosis in mouse B16 2F2 cells assessed as condensation and fragmentation of nuclei at 10 uM after 48 hrs by Hoechst 33258 staining based fluorescence microscopy; type: functional
In short: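 B16 2F2 cells held with or without triterpene at 10 µM for 48 h, collected, washed in PBS, fixed in 1% glutaraldehyde, then stained 30 min with 50 µM Hoechst 33258. Nuclear condensation/fragmentation scored by fluorescence microscopy, apoptotic cells counted manually on at least 200 cells.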

[4] = system: B16; experiment: Induction of melanogenesis in mouse B16 2F2 cells assessed as intracellular melanin content up to 10 uM after 3 days; type: functional, cell-based; in short: as §1

| Compound | IC50 [1] [µM] | EC50 [2] [µM] | Activity [3] [%] | Activity [4] |
| --- | --- | --- | --- | --- |
| C[C@H]1[C@H](C)CC[C@]2(C)CC[C@]3(C)C(=CC[C@@H]4[C@@]5(C)CC[C@H](O)C(C)(C)[C@@H]5CC[C@]43C)[C@H]12 | 50 | > 50 |  |  |
| CC1(C)CC[C@]2(C)CC[C@]3(C)C(=CC[C@@H]4[C@@]5(C)CCC(=O)C(C)(C)[C@@H]5CC[C@]43C)[C@@H]2C1 | 38.7 | > 50 |  |  |
| C[C@H]1[C@H](C)CC[C@]2(C)CC[C@]3(C)C(=CC[C@@H]4[C@@]5(C)CCC(=O)C(C)(C)[C@@H]5CC[C@]43C)[C@H]12 | 40.3 | > 50 |  |  |
| C=C(C)[C@@H]1CC[C@]2(COC(C)=O)CC[C@]3(C)[C@H](CC[C@@H]4[C@@]5(C)CC[C@H](OC(C)=O)C(C)(C)[C@@H]5CC[C@]43C)[C@@H]12 [BETULIN DIACETATE] | 36.8 | 3.4 |  |  |
| C=C(C)[C@@H]1CC[C@]2(C=O)CC[C@]3(C)[C@H](CC[C@@H]4[C@@]5(C)CC[C@H](O)C(C)(C)[C@@H]5CC[C@]43C)[C@@H]12 [BETULINALDEHYDE] | 6.4 | 3.3 | 70.4 |  |
| C=C(C)[C@@H]1CC[C@]2(C(=O)O)CC[C@]3(C)[C@H](CC[C@@H]4[C@@]5(C)CC[C@H](O)C(C)(C)[C@@H]5CC[C@]43C)[C@@H]12 [BETULINIC ACID] | 7.9 | 4.1 |  |  |
| C=C(C)[C@@H]1CC[C@]2(CO)CC[C@]3(C)[C@H](CC[C@@H]4[C@@]5(C)CC[C@H](O)C(C)(C)[C@@H]5CC[C@]43C)[C@@H]12 [BETULIN] | 27.4 | 4.8 |  |  |
| C=C(C)[C@@H]1CC[C@]2(C=O)CC[C@]3(C)[C@H](CC[C@@H]4[C@@]5(C)CCC(=O)C(C)(C)[C@@H]5CC[C@]43C)[C@@H]12 [BETULONAL] | 4.1 | 0.35 |  |  |
| C=C(C)[C@@H]1CC[C@]2(CO)CC[C@]3(C)[C@H](CC[C@@H]4[C@@]5(C)CCC(=O)C(C)(C)[C@@H]5CC[C@]43C)[C@@H]12 [BETULONE] | 29.3 | 0.19 |  |  |
| CC1(C)CC[C@]2(CO)CC[C@]3(C)C(=CC[C@@H]4[C@@]5(C)CC[C@H](O)C(C)(C)[C@@H]5CC[C@]43C)[C@@H]2C1 [ERYTHRODIOL] | 33.4 | > 50 |  |  |
| C=C(C)[C@@H]1CC[C@]2(C)CC[C@]3(C)[C@H](CC[C@@H]4[C@@]5(C)CCC(=O)C(C)(C)[C@@H]5CC[C@]43C)[C@@H]12 [LUPENONE] | 25.4 | 0.35 |  |  |
| C=C(C)[C@@H]1CC[C@]2(C)CC[C@]3(C)[C@H](CC[C@@H]4[C@@]5(C)CC[C@H](OC(C)=O)C(C)(C)[C@@H]5CC[C@]43C)[C@@H]12 [LUPENYL ACETATE] | 22.7 | 7.5 |  |  |
| C=C(C)[C@@H]1CC[C@]2(C)CC[C@]3(C)[C@H](CC[C@@H]4[C@@]5(C)CC[C@H](O)C(C)(C)[C@@H]5CC[C@]43C)[C@@H]12 [LUPEOL] | 38 | 9.9 |  |  |
| C=C(C)[C@@H]1CC[C@]2(C(=O)OC)CC[C@]3(C)[C@H](CC[C@@H]4[C@@]5(C)CC[C@H](O)C(C)(C)[C@@H]5CC[C@]43C)[C@@H]12 [METHYL BETULINATE] | 4.9 | 2.5 |  |  |
| CC1(C)CC[C@]2(C(=O)O)CC[C@]3(C)C(=CC[C@@H]4[C@@]5(C)CC[C@H](O)C(C)(C)[C@@H]5CC[C@]43C)[C@@H]2C1 [OLEANOLIC_ACID] | 4.8 |  |  | inactive |
| C[C@H]1[C@H](C)CC[C@]2(C(=O)O)CC[C@]3(C)C(=CC[C@@H]4[C@@]5(C)CC[C@H](O)C(C)(C)[C@@H]5CC[C@]43C)[C@H]12 [URSOLIC ACID] | 3.1 |  |  | inactive |
| C[C@H]1[C@H](C)CC[C@]2(CO)CC[C@]3(C)C(=CC[C@@H]4[C@@]5(C)CC[C@H](O)C(C)(C)[C@@H]5CC[C@]43C)[C@H]12 [UVAOL] | 46.8 | > 50 |  |  |
| CC1(C)CC[C@]2(C)CC[C@]3(C)C(=CC[C@@H]4[C@@]5(C)CC[C@H](O)C(C)(C)[C@@H]5CC[C@]43C)[C@@H]2C1 [beta-AMYRIN] | 48.8 | > 50 |  |  |
